Test results taken from ChEMBL document CHEMBL4431302, “Vobatensines A-F, Cytotoxic Iboga-Vobasine Bisindoles from Tabernaemontana corymbosa” (J Nat Prod, 2016).

Experiments:
[1] = Growth inhibition of human KB/S cells after 72 hrs by MTT assay; format: functional
In short: (§1)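 Cytotoxicity run by a previously reported procedure, with vincristine and cisplatin as positive controls.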

[2] = test system: KB/VJ300; assay: Growth inhibition of human KB/VJ300 cells after 72 hrs by MTT assay; format: functional, cell-based; settings: KB/VJ300, 72 h; in short: as §1
[3] = test system: PC-3; assay: Growth inhibition of human PC3 cells after 72 hrs by MTT assay; format: functional, cell-based; settings: PC-3, 72 h; in short: as §1
[4] = test system: LNCaP; assay: Growth inhibition of human LNCAP cells after 72 hrs by MTT assay; format: functional, cell-based; in short: as §1
[5] = test system: MCF7; assay: Growth inhibition of human MCF7 cells after 72 hrs by MTT assay; format: functional, cell-based; settings: MCF7, 72 h; in short: as §1
[6] = test system: MDA-MB-231; assay: Growth inhibition of human MDA-MB-231 cells after 72 hrs by MTT assay; format: functional, cell-based; settings: MDA-MB-231, 72 h; in short: as §1
[7] = test system: A549; assay: Growth inhibition of human A549 cells after 72 hrs by MTT assay; format: functional, cell-based; settings: A549, 72 h; in short: as §1
[8] = test system: HCT-116; assay: Growth inhibition of human HCT116 cells after 72 hrs by MTT assay; format: functional, cell-based; settings: HCT-116, 72 h; in short: as §1
[9] = test system: HT-29; assay: Growth inhibition of human HT-29 cells after 72 hrs by MTT assay; format: functional, cell-based; settings: HT-29, 72 h; in short: as §1
[10] = test system: KB/VJ300; assay: Growth inhibition of human KB/VJ300 cells after 72 hrs in presence of vincristine by MTT assay; format: functional, cell-based; settings: KB/VJ300, 72 h
In short: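 Vincristine-resistant KB/VJ300 cells were exposed to test compound together with vincristine at 0.1 μg/mL, a multidrug-resistance reversal set-up. Cytotoxicity was run by a previously reported procedure, with vincristine and cisplatin as positive controls.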

SMILES	IC50 [2]	IC50 [3]	IC50 [4]	IC50 [5]	IC50 [6]	IC50 [7]	IC50 [8]	IC50 [9]	IC50 [10]	IC50 [1]
C/C=C1/CN(C)[C@H]2Cc3c([nH]c4ccccc34)[C@@H](c3cc4[nH]c5c(c4cc3OC)CCN3C[C@H]4C[C@H](CC)[C@H]3[C@H]5C4)C[C@H]1[C@@H]2C(=O)OC	5 µM	2.8 µM	> 10 µM	6 µM	2.5 µM	6.8 µM	1.6 µM	0.93 µM	7 µM	5.3 µM
CC[C@@H]1CN(C)[C@H]2Cc3c([nH]c4ccccc34)[C@@H](c3cc4c(cc3OC)C(=O)[C@@]3(CCN5C[C@H]6C[C@H](CC)[C@H]5[C@H]3C6)N4)C[C@H]1[C@@H]2C(=O)OC	> 10 µM	8.1 µM	> 10 µM	7.5 µM	3.3 µM	8.4 µM	7.8 µM	1.8 µM	5.1 µM	> 10 µM
C/C=C1/CN(C)[C@H]2Cc3c([nH]c4ccccc34)[C@@H](c3cc4c(cc3OC)[C@@]3(O)CCN5C[C@H]6C[C@H](CC)[C@H]5[C@@H](C6)C3=N4)C[C@H]1[C@@H]2C(=O)OC	10 to 30 µM	5.6 µM	> 10 µM	> 10 µM	> 10 µM	> 10 µM	9.7 µM	7.2 µM	9 to 9.2 µM	> 10 µM
C/C=C1/CN2CC[C@]34C(=C(C=O)C1C[C@H]23)Nc1cc([C@H]2C[C@@H]3/C(=C\C)CN(C)[C@@H](Cc5c2[nH]c2ccccc52)[C@H]3C(=O)OC)ccc14	> 10 µM	5.4 µM	> 10 µM	8.6 µM	4.5 µM	9.2 µM	6.7 µM	1.3 µM	> 10 µM	> 10 µM
COc1ccc(CCN(C)CCCC(C#N)(c2ccc(OC)c(OC)c2)C(C)C)cc1OC (stereo not given) [VERAPAMIL]	> 10 µM								4.6 µM	> 10 µM

Now from value to molecule, other results behind:

IC50 [2]	IC50 [3]	IC50 [4]	IC50 [5]	IC50 [6]	IC50 [7]	IC50 [8]	IC50 [9]	IC50 [10]	SMILES	IC50 [1]
9.1 µM	8.8 µM	10 µM	9.4 µM	7.7 µM	9.1 µM	7.1 µM	2.9 µM	3.3 µM	C/C=C1/CN(C)[C@H]2Cc3c([nH]c4ccccc34)[C@@H](c3cc4c(cc3OC)C(=O)[C@@]3(CCN5C[C@H]6C[C@H](CC)[C@H]5[C@H]3C6)N4)C[C@H]1[C@@H]2C(=O)OC	8.3 µM
10 to 30 µM	7.7 µM	> 10 µM	> 10 µM	4.6 µM	> 10 µM	7.4 µM	1.9 µM	9 to 9.6 µM	C/C=C1/CN(C)[C@H]2Cc3c([nH]c4ccccc34)[C@@H](c3c(OC)ccc4[nH]c5c(c34)CCN3C[C@H]4C[C@H](CC)[C@H]3[C@H]5C4)C[C@H]1[C@@H]2C(=O)OC	> 10 µM
8.1 µM	6.9 µM	> 10 µM	9.3 µM	3.6 µM	9.6 µM	3.5 µM	2.4 µM	8.6 µM	CC[C@@H]1CN(C)[C@H]2Cc3c([nH]c4ccccc34)[C@@H](c3cc4[nH]c5c(c4cc3OC)CCN3C[C@H]4C[C@H]([C@@H](C)O)[C@H]3[C@H]5C4)C[C@H]1[C@@H]2C(=O)OC	8 µM
8.3 µM	3.5 µM	> 10 µM	3.4 µM	2.8 µM	> 10 µM	2.9 µM	0.92 µM	9.3 µM	CC[C@@H]1CN(C)[C@H]2Cc3c([nH]c4ccccc34)[C@@H](c3cc4[nH]c5c(c4cc3OC)CCN3C[C@H]4C[C@H](CC)[C@H]3[C@H]5C4)C[C@H]1[C@@H]2C(=O)OC	8 µM
7.2 µM	5.7 µM	> 10 µM	8.8 µM	3.9 µM	9.7 µM	3 µM	1.2 µM	> 10 µM	C/C=C1/CN(C)[C@H]2Cc3c([nH]c4ccccc34)[C@@H](c3cc4[nH]c5c(c4cc3OC)CCN3C[C@H]4C[C@H]([C@@H](C)O)[C@H]3[C@H]5C4)C[C@H]1[C@@H]2C(=O)OC	8.2 µM
6.6 µM									CC[C@]1(O)C[C@H]2CN(CCc3c([nH]c4ccccc34)[C@@](C(=O)OC)(c3cc4c(cc3OC)N(C=O)[C@H]3[C@@](O)(C(=O)OC)[C@H](OC(C)=O)[C@]5(CC)C=CCN6CC[C@]43[C@@H]65)C2)C1 [VINCRISTINE]	0.0024 µM
